OX1R antag-1 – antagonists of human orexin 1 receptor (OX1R); O43613; OX1R-expressing cells, FRET antagonist read-out; inhibition, % at 6.6 µM; hit rate 1.8% among 330,000; in the data active means inhibition mostly above about 38%, no sharp cut-off; inactive means mostly below about 40%;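 further: 0% = agonist challenge alone and 100% = reference antagonist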
Target sequence (O43613 whole entry, looked up): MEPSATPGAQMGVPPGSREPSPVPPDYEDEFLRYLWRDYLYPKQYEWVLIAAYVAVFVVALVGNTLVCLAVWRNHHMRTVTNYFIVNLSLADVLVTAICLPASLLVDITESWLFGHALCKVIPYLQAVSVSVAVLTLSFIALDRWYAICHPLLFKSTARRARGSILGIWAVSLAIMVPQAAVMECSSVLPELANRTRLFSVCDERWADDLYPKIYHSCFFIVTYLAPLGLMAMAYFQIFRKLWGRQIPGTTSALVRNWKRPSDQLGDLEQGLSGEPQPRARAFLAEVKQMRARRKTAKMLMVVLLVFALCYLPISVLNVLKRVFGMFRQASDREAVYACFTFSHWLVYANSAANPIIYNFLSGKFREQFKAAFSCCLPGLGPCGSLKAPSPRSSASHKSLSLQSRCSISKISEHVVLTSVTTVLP
GPR7 antagonist – human neuropeptides B/W receptor 1 antagonism; hit rate 1.1% among 290,000; inhibition, % at 4.4 µM; P48145; GPR7-expressing cells, fluorescence antagonist assay; in the data active means inhibition above about 16%, passing the limit was not always enough;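 further: cells stimulated with the agonist NPW; 0% = agonist with vehicle and 100% = vehicle without agonist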
TAAR1 agonist – human TAAR1 agonism; CHO RD-HGA16 TAAR1, Fluo-8 calcium fluorescence; vehicle wells 0%, saturating PEA agonist 100%; Q96RJ0; activation, % at 3 µM; AID 624467; hit rate 0.99% among 360,000;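 active means activation above the mean activation of all test compounds in the run plus 3 SD, cut at about 38% in these data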
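Signal – calcium-sensitive Fluo-8 signal, excitation 470-495, emission 515-575 nm · System – RD-HGA16 (CHO) cells co-expressing Gα16 and hTAAR1 · Incubation – 17-24 h seeding, 75 min 37 °C dye, 30 min RT · Compound dosing – 3 µM single concentration · Repeats – no replicates (n 1)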
OX1R antag-2 – blocks the human orexin 1 receptor. CHO/OX1R cells, Fluo-8 calcium fluorescence, orexin A. inhibition, % at 5 µM. hit rate 0.43% among 330,000;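 active means inhibition above its plate's threshold, mean inhibition of all tested compounds on the plate plus 3 SD, cut at about 37% in these data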;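 further: 0% = orexin A challenge wells and 100% = SB-334867-A antagonist wells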
CHO parental Ca – counter-screen for OX1R antagonists: effect in parental CHO cells | parental CHO-K1, ATP-induced calcium, Fluo-8 fluorescence | inhibition, % at 5.6 µM | hit rate 0.63% among 330,000;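 active means inhibition above that plate's mean sample inhibition plus 3 SD, cut at about 26% in these data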;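 further: 0% = ATP-challenged DMSO wells and 100% = DMSO wells without ATP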
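Test system: untransfected parental CHO cell line; also added: ATP stimulus; dosing: 5.6 µM, single dose; signal: calcium-sensitive Fluo-8 fluorescence; measure: percent inhibition of ATP-evoked calcium rise, normalized to controls; benchmarks: low control ATP plus DMSO, high control DMSO only; replication: one well per compound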
TAAR1 antag – antagonists of human TAAR1. inhibition, % at 3 µM. hit rate 1.5% among 360,000. Q96RJ0. CHO RD-HGA16 TAAR1, Fluo-8 calcium fluorescence, antagonist;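 active means inhibition above a per-plate cutoff, the mean inhibition of test compounds on that plate plus 3 SD, cut at about 49% in these data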;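 further: 0% = DMSO plus EC80 beta-PEA response and 100% = DMSO alone without agonist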
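Assay system: CHO-derived RD-HGA16 cells stably expressing human TAAR1 plus Gα16. Timing: 140 s kinetic read after compound, 140 s after agonist. Technique: kinetic Fluo-8 calcium fluorescence measurement. Measure: % inhibition of agonist calcium response.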
TAAR1 ag confirm – confirmation of human TAAR1 agonists | shares compounds with TAAR1 agonist | CHO RD-HGA16 TAAR1, Fluo-8 calcium fluorescence; scaled: DMSO 0%, maximal phenethylamine 100% | activation, % at 3 µM | hit rate 82% among 2,400 | AID 651783;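 active means activation above a cutoff set at the run's mean compound activation plus 3 SD, cut at about 39% in these data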
Ga16 nonsel ag – nonselective agonist in parental cells, TAAR1 agonist counter-screen | shares compounds with TAAR1 agonist | CHO-Ga16 parental, Fluo-8 calcium fluorescence; normalized to maximal ATP response, DMSO zero | activation, % at 3 µM | hit rate 50% among 2,400 | AID 651787;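 active means activation above the run cutoff, the mean activation over all tested wells plus 3 SD, cut at about 12% in these data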;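 further: 0% = DMSO wells and 100% = maximal ATP response on the peak over basal ratio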
TAAR1 desensitize – TAAR1 response desensitization, agonist counter-screen; shares compounds with TAAR1 agonist; CHO RD-HGA16 hTAAR1, Fluo-8 calcium, beta-PEA response inhibition; inhibition, % at 3 µM; hit rate 46% among 2,400; AID 651951;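 active means inhibition above the run cutoff, the mean inhibition of all test compounds plus 3 SD, cut at about 49% in these data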;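 further: beta-PEA stimulus applied at its EC80; loss of beta-PEA calcium signal after compound pretreatment read as receptor desensitization; 0% = DMSO with beta-PEA at EC80 and 100% = DMSO alone without agonist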
Ga16 antag count – counter-screen for TAAR1 agonists: nonselective Ga16 antagonists; AID 651952; inhibition, % at 3 µM; CHO-Ga16 ATP-induced calcium, Fluo-8 fluorescence; shares compounds with TAAR1 agonist; hit rate 39% among 2,400;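 active means inhibition above the plate's mean compound inhibition plus 3 SD, computed per plate, cut at about 22% in these data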;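 further: 0% = EC80 ATP with DMSO and 100% = DMSO wells without ATP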
* = called active by the depositor; x = not tested or not shown. Shown are actives, neighbours in structure and some others; about 4.6% of the full set was active somewhere.

SMILES	OX1R antag-1	GPR7 antagonist	TAAR1 agonist	OX1R antag-2	CHO parental Ca	TAAR1 antag	TAAR1 ag confirm	Ga16 nonsel ag	TAAR1 desensitize	Ga16 antag count
Nc1ccc(CCn2ccnc2)cc1	12	-10	1	-5	-4	8	x	x	x	x
CC(=O)c1ccc(S(=O)(=O)NCCC(=O)NC2CCN(Cc3ccccc3)CC2)cc1	9	x	0	-9	-14	2	x	x	x	x
COC(=O)C1=C(C)NC(=O)NC1c1cc(Cl)ccc1OC (stereo not drawn)	8	-10	5	-33	5	6	x	x	x	x
N#Cc1c([N+](=O)[O-])cc([N+](=O)[O-])cc1S(=O)(=O)Cc1ccccc1	28	x	48*	-2	17	45	9	9	42	45*
COc1ccc(NS(=O)(=O)c2cccc(C(=O)N(C)Cc3cccs3)c2)cc1	26	x	8	-8	-6	-12	x	x	x	x
NS(=O)(=O)c1ccc(CCNC(=O)CSc2ccccc2)cc1	16	1	-1	6	10	17	x	x	x	x
Cc1cc(C(=O)CN2C(=O)C(=O)N(C3CCCC3)C2=O)c(C)n1CCc1ccccc1	x	x	49*	x	x	28	80*	1	55*	15
CCCCCCCCCCCCCCC(O)C[N+](C)(CCO)CCO (stereo not drawn)	x	x	54*	x	x	77*	18	4	36	30*
Cc1ccc(Nc2nc(N)nc(COC(=O)C3=COCCO3)n2)cc1	4	x	1	-5	-17	0	x	x	x	x
Fc1ccc(-c2nc3c4ccccc4ccn3c2Cc2ccsc2)cc1	x	x	1	x	x	-17	x	x	x	x
CN(C)CCCN(C(=O)c1ccc(S(=O)(=O)N2CCc3ccccc32)cc1)c1nc2ccc(F)cc2s1	6	8	51*	-17	-16	42	66*	36*	57*	41*
O=C(O)c1ccccc1C(=O)NC1Cc2ccccc2C1	1	-5	85*	3	-12	77*	98*	16*	91*	6
CCc1nc2c(OCc3cc(Cl)cc(Cl)c3)cccn2c1N(C)C(=O)c1ccc(C)cc1	x	x	8	x	x	-7	x	x	x	x
Cc1ccc(NS(=O)(=O)c2ccc(NC(=O)C(C)Sc3ccc(Cl)cc3)cc2)c(C)c1 (stereo not drawn)	10	17	51*	-4	12	18	25	10	21	26*
O=C(c1ccc(NS(=O)(=O)c2ccc(F)cc2)cc1)N1CCCCCC1	11	x	2	14	-11	-20	x	x	x	x
O=C(Nc1n[nH]c(=S)s1)c1ccc2ccccc2c1	3	13	57*	2	15	20	42*	20*	2	5
NC1=NC2(CCCCC2)N=C(Nc2ccc(Br)cc2)N1	7	-8	44*	-15	2	18	69*	9	41	0
COc1ccccc1CCn1cnc(-c2ccc(OC)c(OC)c2)c1CC(C)C	x	x	54*	x	x	68*	93*	24*	84*	45*
COc1ccc(NC(=O)c2ccc(C(=O)c3ccccc3)o2)cc1	23	2	67*	5	-4	57*	6	8	23	15
Cc1cc2c(nc1C)CCCN2S(=O)(=O)c1cccs1	x	x	0	x	x	-16	x	x	x	x
Nc1ccc2ccc(NS(=O)(=O)N3CCCCC3)cc2c1	x	x	3	x	x	-8	x	x	x	x
CCCN(CCC)Cc1cc(=O)oc2cc(C)cc(C)c12	x	x	4	x	x	-23	x	x	x	x
COC(=O)C1=C(C)N(C)C(=NCc2cccc(C(F)(F)F)c2)NC1c1cccc(Cl)c1 (stereo not drawn)	x	x	19	x	x	24	x	x	x	x
CC(C)(C)c1ccc(OCCNCc2ccccc2)cc1	0	4	71*	-19	-14	14	72*	34*	21	11
CCN(CC)C(=O)Oc1nnc(SC(C)C)n1-c1ccc(Cl)c(Cl)c1	8	-13	45*	-38	-21	5	21	14*	2	2
SMILES	OX1R antag-1	GPR7 antagonist	TAAR1 agonist	OX1R antag-2	CHO parental Ca	TAAR1 antag	TAAR1 ag confirm	Ga16 nonsel ag	TAAR1 desensitize	Ga16 antag count
COc1ccc(NC(=O)COC(=O)c2cc(C)oc2C)c([N+](=O)[O-])c1	0	x	62*	5	11	58*	-3	2	7	10
O=C(Nc1ccc(-c2nc3ccccc3o2)cc1)c1cc(-n2cnnc2)ccc1Cl	15	-6	10	5	8	32	x	x	x	x
COc1ccc(S(=O)(=O)n2nc(OC(=O)c3ccccc3)cc2N)cc1	13	8	57*	-1	-9	7	51*	13*	6	16
O=C(Nc1ccc(Cl)c(Cl)c1)N1CCC(N2CCCCC2)CC1	9	4	0	-17	-5	-21	x	x	x	x
N#Cc1ccc(S(=O)(=O)N2CCCCC2c2cc(C(=O)NCc3cccnc3)no2)cc1 (stereo not drawn)	x	x	0	x	x	-2	x	x	x	x
COc1ccccc1NC(=O)COC(=O)c1ccc(S(=O)(=O)N2CCCCCC2)cc1	4	x	6	-5	3	-1	x	x	x	x
CCCCC(c1nc2ccccc2[nH]1)n1c(-c2ccccc2)nc2ccccc21 (stereo not drawn)	x	x	0	x	x	0	x	x	x	x
CC(CCc1ccccc1)NC(=O)C(=O)NCCc1ccccc1 (stereo not drawn)	23	3	49*	-14	-13	8	88*	21*	36	17
O=C(Nc1ccc(N2CCCCC2)cc1)c1ccc(F)cc1	13	-12	98*	-10	11	85*	53*	13*	18	18
CCCCc1c(-c2ccccc2OC)ncn1CCc1cccc(Cl)c1	x	x	66*	x	x	47	84*	19*	83*	34*

Screens: PubChem BioAssay, The Scripps Research Institute Molecular Screening Center
